Key:
[1] = system: A549 (G12S); assay: CellTiter-Glo cell viability assay, A549; format: cell-based; conditions: Homo sapiens, A549, 72 h, read-out: Cellular activity IC50, A549 (G12S)
How it was run: (§1)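 Cells seeded, then held 24 h at 37 °C/5 % CO2 before test compound in DMSO was added at various concentrations. Plates were incubated a further 72 h at 37 °C, 5 % CO2, humidified. Controls were DMSO vehicle and 10 μM staurosporine. CellTiter-Glo reagent was added at equal volume to the medium, then 2 min shaking and 10 min at room temperature before luminescence (ATP) reading. IC50 from dose-response fit; plates accepted only if Z' ≥0.5, from 16 control values each.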

[2] = target: K‐Ras wild type protein (Homo sapiens, UniProt P01116); assay: Nucleotide exchange assay; format: biochemical
K‐Ras wild type protein, sequence (P01116 1-188 isoform P01116-2): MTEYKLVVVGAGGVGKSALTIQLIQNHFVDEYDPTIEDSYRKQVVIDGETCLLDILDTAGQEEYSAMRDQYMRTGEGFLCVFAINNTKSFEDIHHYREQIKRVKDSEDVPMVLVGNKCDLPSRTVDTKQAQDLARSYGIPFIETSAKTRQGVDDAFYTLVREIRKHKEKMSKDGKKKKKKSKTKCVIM
How it was run: (§2)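 SOS1 (final 30.2 nM for G12D, 4.6 nM for wild type) and GTP (1 μM final) follow. Incubated overnight at room temperature, then GDP detection reagent for 1 h. Luminescence read; IC50 from sigmoidal curves.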

[3] = system: NCI‐H441 (G12 V); assay: CellTiter-Glo cell viability assay, NCI-H441; format: cell-based; conditions: Homo sapiens, NCI-H441, 72 h, read-out: Cellular activity IC50, NCI‐H441 (G12 V)
How it was run: as §1

[4] = system: SNU‐1 (G12D); assay: CellTiter-Glo cell viability assay, SNU-1; format: cell-based; conditions: Homo sapiens, SNU1, 72 h, read-out: Cellular activity IC50, SNU‐1 (G12D)
How it was run: as §1

[5] = target: K‐Ras(G12D) (Homo sapiens, UniProt P01116, G12D); assay: Nucleotide exchange assay; format: biochemical
K‐Ras(G12D), sequence (P01116 1-188 isoform P01116-2 G12D): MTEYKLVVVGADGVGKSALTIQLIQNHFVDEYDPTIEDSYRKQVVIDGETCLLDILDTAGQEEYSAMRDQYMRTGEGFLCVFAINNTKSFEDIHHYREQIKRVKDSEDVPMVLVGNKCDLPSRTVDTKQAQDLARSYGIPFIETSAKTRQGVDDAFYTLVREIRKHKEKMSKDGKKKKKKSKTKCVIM
How it was run: as §2

[6] = system: HCT15 (G13D); assay: CellTiter-Glo cell viability assay, HCT15; format: cell-based; conditions: Homo sapiens, HCT-15, 72 h, read-out: Cellular activity IC50, HCT15 (G13D)
How it was run: as §1

[7] = cited from earlier work
[8] = system: H358 (G12 C); assay: CellTiter-Glo cell viability assay, H358; format: cell-based; conditions: Homo sapiens, NCI-H358, 72 h, read-out: Cellular activity IC50, H358 (G12 C)
How it was run: as §1

[9] = Control assay for nucleotide exchange assay; conditions: 3 mM compound; percent of control
[10] = system: tErk in A375 cells; assay: HTRF assay, tErk in A375; format: cell-based; conditions: Homo sapiens, A-375, read-out: tErk IC50
[11] = system: Ras mutant tumor cell lines; assay: Tumor cell assays, all tested cell lines; format: cell-based; conditions: read-out: IC50 values for all tested cell lines
How it was run: as §1

[12] = system: pErk in SNU‐1 cells; assay: HTRF assay of downstream phosphorylation, pErk in SNU-1; format: cell-based; conditions: Homo sapiens, SNU1, read-out: pErk IC50
How it was run: (§3)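 Test compound was given as a 3-fold 8-point series, top 330 μM final, 1 % DMSO, for 1 h. EGF at 3 nM final was then added for 15 min. Cells were lysed 30 min at room temperature. TR-FRET antibody detection followed after 20 h at room temperature; read-out gave IC50.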

[13] = system: tAkt in SNU‐1 cells; assay: HTRF assay, tAkt in SNU-1; format: cell-based; conditions: Homo sapiens, SNU1, read-out: tAkt IC50
How it was run: as §3

[14] = Stability in cell culture medium; format: in vitro ADME; conditions: for stability in cell culture medium: 24 h
[15] = system: tErk in SNU‐1 cells; assay: HTRF assay, tErk in SNU-1; format: cell-based; conditions: Homo sapiens, SNU1, read-out: tErk IC50
How it was run: as §3

[16] = system: pAkt in A375 cells; assay: HTRF assay of downstream phosphorylation, pAkt in A375; format: cell-based; conditions: Homo sapiens, A-375, read-out: pAkt IC50
[17] = system: tAkt in A375 cells; assay: HTRF assay, tAkt in A375; format: cell-based; conditions: Homo sapiens, A-375, read-out: tAkt IC50
[18] = system: pAkt in SNU‐1 cells; assay: HTRF assay of downstream phosphorylation, pAkt in SNU-1; format: cell-based; conditions: Homo sapiens, SNU1, read-out: pAkt IC50
How it was run: as §3

[19] = system: pErk in A375 cells; assay: HTRF assay of downstream phosphorylation, pErk in A375; format: cell-based; conditions: Homo sapiens, A-375, read-out: pErk IC50
[20] = target: K‐Ras4B (Homo sapiens, UniProt P01116); assay: NMR titration experiments; format: binding
K‐Ras4B, sequence (P01116 1-188 isoform P01116-2): as the sequence (P01116 1-188 isoform P01116-2) above
How it was run: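 GDP-bound K-Ras4B was titrated with test compound and followed by NMR chemical shift perturbation; KD derived from the titration.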

[21] = target: (GTP)K‐Ras4B (Homo sapiens, UniProt P01116); assay: MST; format: binding
(GTP)K‐Ras4B, sequence (P01116 1-188 isoform P01116-2): as above

[22] = Stability in human plasma solution; format: in vitro ADME; conditions: over 24 h
[23] = target: (GDP)K‐Ras4B (Homo sapiens, UniProt P01116); assay: MST; format: binding
(GDP)K‐Ras4B, sequence (P01116 1-188 isoform P01116-2): as above

Row | IC50 [1] [µM] | IC50 [2] [µM] | IC50 [4] [µM] | IC50 [5] [µM] | IC50 [6] [µM] | IC50 [8] [µM] | IC50 [10] [µM] | IC50 [12] [µM] | IC50 [13] [µM] | IC50 [15] [µM] | IC50 [16] [µM] | IC50 [17] [µM] | IC50 [18] [µM] | IC50 [19] [µM] | SMILES | IC50 [3] [µM] | WT %CRTL (3 mM) [9] [%] | other results
1 | 16.1 ± 1.5 | 306 ± 49 | 16.7 ± 1.2 | 236 ± 46 | 18.9 ± 0.6 | 20.9 ± 0.8 |  |  |  |  |  |  |  |  | O=[N+]([O-])c1ccc(NN=C(c2ccc(O)cc2)c2ccc(O)cc2)c([N+](=O)[O-])c1 [7 a, 4,4′‐((2‐(2,4‐Dinitrophenyl)hydrazinylidene)methylene)diphenol] | 22.8 ± 4.2 | 26 | tolerability [7]: well tolerated
2 | 28.7 ± 4.7 | 1040 ± 427 | 23.7 ± 14.4 | 413 ± 28 | 17.6 ± 13.4 | 33.7 ± 0.6 | 491 | 455 | > 1000 | > 550 | > 1000 | > 1000 | 95.3 | 415 | Oc1ccc(C(=NNc2ccc(F)cc2)c2ccc(O)cc2)cc1 [7 c, 4,4′‐((2‐(4‐Fluorophenyl)hydrazinylidene)‐methylene)diphenol] | 24.7 ± 8.3 | 83 | IC50 [11]: 20 to 30 µM; cell culture medium stability [14]: 2.2%
3 | 30.1 ± 9 | 1300 ± 417 | 31.2 ± 6.8 | 475 | 27.4 ± 4.5 | 40.2 ± 1 |  |  |  |  |  |  |  |  | Oc1ccc(C(=NNc2ccc(Cl)cc2)c2ccc(O)cc2)cc1 [7 d, 4,4′‐((2‐(4‐Chlorophenyl)hydrazinylidene)‐methylene)diphenol] | 29.3 ± 4.1 | 84 | IC50 [11]: 20 to 30 µM; cell culture medium stability [14]: 0.4%
4 | 11.9 ± 0.7 | 1070 ± 312 | 16.7 ± 1.9 | 628 ± 170 | 12.5 ± 1.4 | 15.1 ± 1.2 | > 1000 | 520 | > 1000 | > 1000 | > 1000 | > 1000 | 431 | > 1000 | Oc1ccc(C(=NNc2ccc(C(F)(F)F)cc2)c2ccc(O)cc2)cc1 [7 e, 4,4′‐((2‐(4‐(Trifluoromethyl)phenyl)‐hydrazinylidene)methylene)diphenol] | 13.4 ± 2.7 | 90 | stability in cell culture medium [14]: completely stable
5 | 71.3 ± 6.5 | 1050 ± 405 | 81 ± 26.3 | 583 ± 146 | 85 ± 9.2 | 69.8 ± 2.4 | 255 | 240 | 586 | > 875 | > 1000 | > 1000 | 96.6 | 203 | O=S(=O)(NN=C(c1ccc(O)cc1)c1ccc(O)cc1)c1ccc(Cl)cc1 [8 c, N′‐(bis(4‐hydroxyphenyl)methylene)‐4‐chlorobenzenesulfonohydrazide] | 102 ± 16 | 91 | 
6 | > 300 | 1330 ± 104 | 187 ± 19 | 1210 ± 116 |  |  |  |  |  |  |  |  |  |  | O=C(c1ccc(O)cc1)c1ccc(O)cc1 [compound 9, 4,4’‐Dihydroxybenzophenone, reference compound] | > 300 |  | Kd [20]: 9100 ± 3900 µM
7 | 54.3 ± 3.6 | 1330 ± 343 | 41.7 ± 4.2 | 431 ± 22 | 43.9 ± 1.8 | 58.6 ± 0.5 | 77.2 | 218 | 475 | > 1000 | > 1000 | 749 | 47.7 | 48.8 | Oc1ccc(C(=NOCc2ccccc2)c2ccc(O)cc2)cc1 [compound 11, Bis(4‐hydroxyphenyl)methanone‐O‐benzyl oxime] | 62.2 ± 4.8 | 98 | Kd [21]: 602 µM; stability in cell culture medium [14]: completely stable; stability in human plasma solution [22]: 92%; Kd [23]: 89 µM
8 | 45.3 ± 1.5 | 1100 ± 381 | 34.5 ± 2.1 | 340 ± 72 | 37.7 ± 0.4 | 37.7 ± 1.3 |  |  |  |  |  |  |  |  | O=C(c1nc2cccc(O)c2[nH]1)c1cc2cccc(O)c2o1 [compound 12, (7‐Hydroxy‐1H‐benzimidazol‐2‐yl)‐(7‐hydroxybenzofuran‐2‐yl)methanon] | 47.4 ± 3 | 75 | Kd [21]: 34 µM; Kd [20]: 500 ± 100 µM; fold stronger binding to K‐Ras4B than DHBP ([20]; NMR titration KD ratio versus DHBP): 18 fold; Kd [23]: 59 µM

From PMC9826232 (Chemmedchem, 2022)
